Data taken from ChEMBL document CHEMBL4819032, “Structure-based design of highly selective 2,4,5-trisubstituted pyrimidine CDK9 inhibitors as anti-cancer agents” (Eur J Med Chem, 2021).
Activity calls are given as the source filed them.

Columns and labels:
A2780 [1] = assay: Induction of apoptosis in human A2780 cells assessed as early apoptotic cells at 0.5 uM after 24 hrs by Annexin V-FITC/PI staining based flow cytometric analysis (reference value: 1.6%); assay type: functional
Method in brief: (§1)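 A2780 cells cultured 24 h in medium alone or with varying inhibitor concentrations, then stained with FITC-annexin V/PI per kit protocol and analysed by flow cytometry. Run in triplicate and repeated at least twice; significance by one-way ANOVA, p < 0.01.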

A2780 [2] = assay: Induction of apoptosis in human A2780 cells assessed as increase in cleaved PARP protein expression at 0.5 to 5 uM after 24 hrs by Western blot analysis; assay type: functional, cell-based; details: dose 0.5-5 µM
Method in brief: (§2)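 A2780 cells treated for 24 h over a concentration series, then lysates analysed by Western blotting.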

A2780 [3] = assay: Induction of cell cycle arrest in human A2780 cells assessed as accumulation at G2/M phase at 0.5 uM after 24 hrs by propidium iodide staining based flow cytometric analysis (reference value: 21.6%); assay type: functional
Method in brief: (§3)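 4 × 10⁵ A2780 cells cultured 24 h in medium alone or with varying inhibitor concentrations, harvested into hypotonic fluorochrome solution (0.1% sodium citrate, 0.1% Triton X-100, propidium iodide, 100 ug/ml RNase A), and DNA content analysed by flow cytometry. Representative of three independent experiments.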

A2780 [4] = assay: Growth inhibition of human A2780 cells after 48 hrs by MTT assay; assay type: functional
A2780 [5] = assay: Induction of cell cycle arrest in human A2780 cells assessed as accumulation at G2/M phase at 2 uM after 24 hrs by propidium iodide staining based flow cytometric analysis (reference value: 21.6%); assay type: functional; method in brief: as §3
CDK9/cyclin T1 = CDK9/cyclin T1 (Homo sapiens, UniProt P50750); assay: Inhibition of recombinant human full length CDK9/Cyclin T1 using KTFCGTPEYLAPEVRREPRILSEEEQEMFRDFDYIADWC as substrate incubated for 40 mins in presence of [gamma-33P]-ATP by scintillation counting method; assay type: protein-complex assay
Method in brief: (§4)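 Radiometric kinase assay with ATP at each kinase's Km(app). IC50 values come from 10-point dose-response curves, and apparent Ki is calculated from IC50 and the kinase's Km(ATP).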

[6] = test system: Aurora kinase A (Homo sapiens), O14965 [UNDEFINED MUTATION]; assay: Inhibition of recombinant human full length Aurora-A I31F mutant using LRRASLG as substrate incubated for 40 mins by scintillation counting method
Method in brief: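 The 60-kinase diversity panel was run as a radiometric assay with ATP at each kinase's Km(app). Compound was tested at one fixed concentration across all kinases.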

A2780 [7] = assay: Induction of apoptosis in human A2780 cells assessed as late apoptotic cells at 5 uM after 24 hrs by Annexin V-FITC/PI staining based flow cytometric analysis (reference value: 2.8%); assay type: functional; method in brief: as §1
HCT-116 [8] = assay: Induction of apoptosis in human HCT-116 cells assessed as increase in cleaved-PARP protein expression at 0.5 to 5 uM after 24 hrs by Western blot analysis; assay type: functional, cell-based; details: dose 0.5-5 µM
A2780 [9] = assay: Induction of apoptosis in human A2780 cells assessed as increase in p21 protein expression at 0.5 to 5 uM after 24 hrs by Western blot analysis; assay type: functional, cell-based; details: dose 0.5-5 µM; method in brief: as §2
HCT-116 [10] = assay: Growth inhibition of human HCT-116 cells after 48 hrs by MTT assay; assay type: functional
[11] = molecular target: Cyclin-dependent kinase 7/ cyclin H (Homo sapiens, UniProt P50613); assay: Inhibition of recombinant human full length CDK7/Cyclin H using peptide as substrate incubated for 40 mins in presence of [gamma-33P]-ATP by scintillation counting method; assay type: protein-complex assay; method in brief: as §4
A2780 [12] = assay: Induction of apoptosis in human A2780 cells assessed as increase in p53 protein expression at 0.5 to 5 uM after 24 hrs by Western blot analysis; assay type: functional, cell-based; details: dose 0.5-5 µM; method in brief: as §2
Homo sapiens [13] = species: Homo sapiens; assay: Selectivity index, ratio of Ki for inhibition of recombinant human full length CDK2/Cyclin A to Ki for inhibition of recombinant human full length CDK9/Cyclin T1
Method in brief: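 Ratio of apparent Ki values for the two CDK/cyclin complexes. Each Ki is derived from an IC50 (10-point radiometric dose-response, ATP at Km(app)) using the kinase's Km(ATP). The selectivity index is defined as Ki(CDK2)/Ki(CDK9).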

Homo sapiens [14] = species: Homo sapiens; assay: Selectivity index, ratio of Ki for inhibition of recombinant human full length […]
A2780 [15] = assay: Induction of cell cycle arrest in human A2780 cells assessed as accumulation at S phase at 0.5 uM after 24 hrs by propidium iodide staining based flow cytometric analysis (reference value: 20%); assay type: functional; method in brief: as §3
HCT-116 [16] = assay: Induction of apoptosis in human HCT-116 cells assessed as reduction in Mcl-1 protein expression at 5 uM after 6 to 12 hrs by Western blot analysis; assay type: functional, cell-based; details: time 6-12 hrs
A2780 [17] = assay: Induction of apoptosis in human A2780 cells assessed as reduction in Mcl-1 protein expression at 5 uM after 6 to 12 hrs by Western blot analysis; assay type: functional, cell-based; details: time 6-12 hrs
Method in brief: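 A2780 cells treated for 6 or 12 h, then lysates analysed by Western blotting.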

MCF7 = assay: Growth inhibition of human MCF7 cells after 48 hrs by MTT assay; assay type: functional
A2780 [18] = assay: Induction of apoptosis in human A2780 cells assessed as reduction in Mcl-1 protein expression after 24 hrs by Western blot analysis; assay type: functional, cell-based; details: dose 0.5-5 µM; method in brief: as §2
A2780 [19] = assay: Induction of cell cycle arrest in human A2780 cells assessed as accumulation at G2/M phase at 1 uM after 24 hrs by propidium iodide staining based flow cytometric analysis (reference value: 21.6%); assay type: functional; method in brief: as §3
CDK2/Cyclin A2 = CDK2/Cyclin A2 (Homo sapiens, UniProt P24941); assay: Inhibition of recombinant human full length CDK2/Cyclin A using histone H1 as substrate incubated for 40 mins in presence of [gamma-33P]-ATP by scintillation counting method; assay type: protein-complex assay
A2780 [20] = assay: Induction of apoptosis in human A2780 cells assessed as viable cells at 1 uM after 24 hrs by Annexin V-FITC/PI staining based flow cytometric analysis (reference value: 92%); assay type: functional; details: read-out: Activity; method in brief: as §1
A2780 [21] = assay: Induction of cell cycle arrest in human A2780 cells assessed as accumulation at G1/G0 phase at 2 uM after 24 hrs by propidium iodide staining based flow cytometric analysis (reference value: 56.7%); assay type: functional; method in brief: as §3
HeLa = assay: Growth inhibition of human HeLa cells after 48 hrs by MTT assay; assay type: functional
A2780 [22] = assay: Induction of cell cycle arrest in human A2780 cells assessed as accumulation at S phase at 2 uM after 24 hrs by propidium iodide staining based flow cytometric analysis (reference value: 20%); assay type: functional; method in brief: as §3
A2780 [23] = assay: Induction of cell cycle arrest in human A2780 cells assessed as accumulation at pre-G1 phase at 5 uM after 24 hrs by propidium iodide staining based flow cytometric analysis (reference value: 1.2%); assay type: functional
A2780 [24] = assay: Induction of apoptosis in human A2780 cells assessed as necrotic cells at 2 uM after 24 hrs by Annexin V-FITC/PI staining based flow cytometric analysis (reference value: 3.6%); assay type: functional; method in brief: as §1
A2780 [25] = assay: Induction of apoptosis in human A2780 cells assessed as viable cells at 2 uM after 24 hrs by Annexin V-FITC/PI staining based flow cytometric analysis (reference value: 92%); assay type: functional; details: read-out: Activity; method in brief: as §1
A549 = assay: Growth inhibition of human A549 cells after 48 hrs by MTT assay; assay type: functional

Chain of Aurora kinase A (Homo sapiens), O14965 [UNDEFINED MUTATION] (O14965 whole entry, looked up, stated change not applied): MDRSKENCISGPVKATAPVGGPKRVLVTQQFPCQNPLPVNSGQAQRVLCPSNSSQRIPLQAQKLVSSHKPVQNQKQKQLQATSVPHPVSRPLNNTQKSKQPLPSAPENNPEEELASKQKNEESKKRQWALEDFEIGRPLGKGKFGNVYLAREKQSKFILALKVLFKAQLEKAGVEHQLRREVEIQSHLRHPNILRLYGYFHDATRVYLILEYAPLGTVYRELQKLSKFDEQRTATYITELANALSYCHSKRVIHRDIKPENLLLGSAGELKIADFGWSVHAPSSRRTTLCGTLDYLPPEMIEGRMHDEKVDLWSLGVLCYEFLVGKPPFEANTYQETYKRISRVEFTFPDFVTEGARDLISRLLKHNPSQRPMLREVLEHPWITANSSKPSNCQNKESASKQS
Chain of Cyclin-dependent kinase 7/ cyclin H (P51946 whole entry): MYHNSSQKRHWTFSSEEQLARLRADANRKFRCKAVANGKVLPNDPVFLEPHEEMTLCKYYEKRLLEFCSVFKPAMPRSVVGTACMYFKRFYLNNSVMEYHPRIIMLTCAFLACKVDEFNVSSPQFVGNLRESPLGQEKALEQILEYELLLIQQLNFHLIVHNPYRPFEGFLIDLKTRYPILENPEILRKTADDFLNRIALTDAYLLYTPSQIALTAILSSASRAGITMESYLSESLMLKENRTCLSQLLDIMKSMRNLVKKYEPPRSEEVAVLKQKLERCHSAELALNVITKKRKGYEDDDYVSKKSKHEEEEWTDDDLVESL
Chain of Cyclin-dependent kinase 7/ cyclin H (P50613 whole entry): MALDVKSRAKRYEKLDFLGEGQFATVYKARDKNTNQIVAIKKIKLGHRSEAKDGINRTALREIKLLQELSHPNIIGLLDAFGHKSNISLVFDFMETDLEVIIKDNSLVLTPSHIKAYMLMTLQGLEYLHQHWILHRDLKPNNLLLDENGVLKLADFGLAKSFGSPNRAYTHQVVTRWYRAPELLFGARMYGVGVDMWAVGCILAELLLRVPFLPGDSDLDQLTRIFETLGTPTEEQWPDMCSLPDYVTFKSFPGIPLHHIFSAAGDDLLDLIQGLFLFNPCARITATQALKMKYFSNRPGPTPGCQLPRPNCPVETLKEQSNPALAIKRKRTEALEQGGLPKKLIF
Chain of CDK9/cyclin T1 (O60563 whole entry): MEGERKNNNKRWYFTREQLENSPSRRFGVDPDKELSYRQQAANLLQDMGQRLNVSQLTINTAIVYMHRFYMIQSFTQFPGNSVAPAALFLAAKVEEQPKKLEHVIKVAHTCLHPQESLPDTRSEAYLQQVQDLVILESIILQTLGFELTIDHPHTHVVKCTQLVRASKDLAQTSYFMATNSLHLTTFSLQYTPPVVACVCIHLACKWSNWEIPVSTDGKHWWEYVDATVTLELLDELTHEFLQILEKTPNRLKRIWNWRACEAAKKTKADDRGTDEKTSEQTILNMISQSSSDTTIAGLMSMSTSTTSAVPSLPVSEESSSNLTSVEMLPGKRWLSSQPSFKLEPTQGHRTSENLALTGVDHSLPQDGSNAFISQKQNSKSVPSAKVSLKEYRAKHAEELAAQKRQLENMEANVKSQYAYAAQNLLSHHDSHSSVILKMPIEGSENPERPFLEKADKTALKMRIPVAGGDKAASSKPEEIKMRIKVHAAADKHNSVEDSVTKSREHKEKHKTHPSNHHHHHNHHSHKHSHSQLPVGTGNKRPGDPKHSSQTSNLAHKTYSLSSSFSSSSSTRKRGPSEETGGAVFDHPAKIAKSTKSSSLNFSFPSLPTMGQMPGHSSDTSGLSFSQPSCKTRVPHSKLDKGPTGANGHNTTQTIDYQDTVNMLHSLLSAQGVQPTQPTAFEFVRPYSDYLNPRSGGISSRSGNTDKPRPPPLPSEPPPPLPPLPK
Chain of CDK9/cyclin T1 (P50750 whole entry): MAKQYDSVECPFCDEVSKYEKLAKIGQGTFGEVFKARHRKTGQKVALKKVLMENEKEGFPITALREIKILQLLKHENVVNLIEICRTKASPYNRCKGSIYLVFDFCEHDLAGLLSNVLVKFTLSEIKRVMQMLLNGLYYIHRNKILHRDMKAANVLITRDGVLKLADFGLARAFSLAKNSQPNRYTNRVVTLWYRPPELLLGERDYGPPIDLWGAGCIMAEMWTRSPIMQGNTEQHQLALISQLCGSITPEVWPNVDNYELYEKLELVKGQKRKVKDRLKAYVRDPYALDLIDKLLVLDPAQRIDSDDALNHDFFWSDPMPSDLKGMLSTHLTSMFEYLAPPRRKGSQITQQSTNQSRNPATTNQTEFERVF

## CNc1nc(C)c(-c2nc(Nc3cccc(N4CCN5CCC4CC5)c3)ncc2C)s1
A2780 [1]
  Activity: 3.6%
A2780 [2]
  Activity: Active
A2780 [3]
  Activity: 22.2%
A2780 [4]
  GI50: 640 nM
A2780 [5]
  Activity: 56.5%
CDK9/cyclin T1
  Ki: 10 nM
[6]
  inhibition: Active
A2780 [7]
  Activity: 47.2%
HCT-116 [8]
  Activity: Active
A2780 [9]
  Activity: Active
HCT-116 [10]
  GI50: 1070 nM
[11]
  Ki: 546 nM
A2780 [12]
  Activity: Active
Homo sapiens [13]
  Ratio Ki: 125
Homo sapiens [14]
  Ratio Ki: 100
A2780 [15]
  Activity: 15.3%
HCT-116 [16]
  Activity: Active
A2780 [17]
  Activity: Active
MCF7
  GI50: 1340 nM
A2780 [18]
  Activity: Dose-Dependent Effect
A2780 [19]
  Activity: 34.2%
CDK2/Cyclin A2
  Ki: 1250 nM
A2780 [20]
  viability at 1 µM: 74.4%
A2780 [21]
  Activity: 24.3%
HeLa
  GI50: 800 nM
A2780 [22]
  Activity: 8.3%
A2780 [23]
  Activity: 34%
A2780 [24]
  Activity: 2.5%
A2780 [25]
  viability at 2 µM: 67.9%
A549
  GI50: 1540 nM
